Shown are actives, neighbours in structure and some others; about 3% of the full set was active somewhere.
MITF TRPM1 HTS: MITF TRPM1 promoter activation in melanoma cells; activation, % at 12.5 µM; AID 588334; 300,000 tested, 0.75% active; SK-MEL-5 TRPM1-promoter luciferase, 24 h; % of positive control, neutral wells = 0;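 active = mean activation of at least 80% with every replicate also reaching 80%; inconclusive = mean reaches 80% but some replicate falls short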;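 note: 0% = neutral control wells and 100% = parthenolide positive control wells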
NSD2 HMT inh: blocks human histone methyltransferase NSD2; 310,000 tested, 0.54% active; AID 743445; inhibition, % at 12.5 µM; O96028; NSD2 peptide methylation, AlphaScreen, 120 min; in the data active = inhibition above about 50%
Wnt bcat act: Wnt/beta-catenin pathway activation. Wnt/beta-catenin reporter cell assay, activator, plate reader. activation, % at 9.35 µM. 300,000 tested, 1.2% active; in the data active = activation above about 30%, passing the limit was not always enough; inconclusive = no clear call, values can overlap the other calls;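 note: 0% = neutral control wells and 100% = positive control wells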
Casp6 inh: blocks human caspase-6 cleavage activity; inhibition, % at 12.5 µM; purified caspase-6, Z-VEID-R110 cleavage fluorescence; 350,000 tested, 0.53% active; AID 686996;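 active = mean inhibition across replicates at least about 35%, with every replicate also reaching that limit, limit read from the data; inconclusive = only one of the two criteria met; inactive = neither criterion met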;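 note: 0% = median of neutral control wells and 100% = no fluorescence left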
esBAF inh: SWI/SNF esBAF complex inhibition; reporter increase, % at 12.5 µM; mouse ES cells, Bmi1-luciferase knock-in reporter, 24 h; 100% = twice the neutral-well signal; 350,000 tested, 2% active; in the data active = activation above about 40%; inconclusive = no clear call, values can overlap the other calls;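 note: 0% = median of the plate's neutral control wells and 100% = double that signal; a rise in the Bmi1 reporter signal indicates esBAF inhibition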
Xi reactivation: activators of X-chromosome reactivation in mouse fibroblasts | XiGFP mouse fibroblasts, % GFP-positive cells imaging, 3 d; cells co-treated with 5-aza-dC sensitizer; scaled so ellipticine positive control = 100% | AID 743238 | activation, % at 7.58 µM | 360,000 tested, 0.055% active;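 active = mean normalized replicate activation at least 10% and every replicate at or above 10%; inconclusive = only one of the two criteria met; inactive = mean below 10% and not all replicates reach 10%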;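 note: 0% = median of on-plate neutral control wells and 100% = ellipticine 6 µM median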
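Schedule: 3 d treatment, 15 min room-temperature fixation; system: 68-5-11 XiGFP fibroblast line; buffer or medium: DMEM plus 5-aza-dC sensitizer; control set: ellipticine 6 µM positive control; compound: one concentration, pinned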
Starred values were filed as active, the others as inactive; ? = inconclusive; . = no result shown.

SMILES	MITF TRPM1 HTS	NSD2 HMT inh	Wnt bcat act	Casp6 inh	esBAF inh	Xi reactivation
COc1ccc(C2SCCN2S(=O)(=O)c2ccc(NC(C)=O)cc2)cc1 (centres undefined)	6	-6	-1	.	-5	.
CCOc1cc(/C=C(\C(=O)O)c2ccc(S(=O)(=O)N3CCCC3)s2)ccc1OC	3	0	2	2	4	0
COc1cccc(C(=O)Nc2nc3ccccc3[nH]2)c1	-24	2	.	.	.	.
O=C(Nc1ccc(Cl)cc1)N[C@H]1CC[C@@H](CCn2cc(Cc3ccccc3)nn2)O[C@H]1CO	.	.	.	2	-1	0
C=CCn1cccc(C(=O)Nc2ccc(SC)cc2)c1=O	76	0	25	-2	55*	0
COc1ccc(CCNC(=O)c2cccn2C)cc1	74	1	18	1	50*	0
C[C@@H]1CN(C)C(=O)c2cc(N(C)C)ccc2O[C@H]1CN(C)S(C)(=O)=O	.	.	.	.	.	0
COC(=O)c1cc(/C=C/c2ccccc2)[nH]n1	67	-2	6	1	61*	0
COc1cccc(NC(=O)CC(=O)c2ccccc2)c1	80	-2	33*	0	?	0
O=C(c1ccccn1)N1[C@@H](CO)[C@@H](c2ccccc2)C12CN(Cc1ccccc1F)C2	.	.	.	.	.	0
Cc1ccc(NC(=S)N/C(=N/S(=O)(=O)c2ccccc2)c2ccccc2)cc1	37	-3	-3	-5	55*	0
O=C(Nc1ccc2c(c1)OCCO2)c1cccc(Cl)c1Cl	.	8	15	2	88*	0
O=C(Nc1cccnc1)c1cc(-c2ccccc2)on1	1	-2	2	.	-1	.
CCOC(=O)CC(=O)COc1nc2cc3c(nc2o1)CCCC3	.	-5	0	1	59*	0
COc1ccc2c3c([nH]c2c1)[C@@H](CO)N(Cc1ccncc1)CC31CN(S(C)(=O)=O)C1	.	.	.	.	.	0
CCCOc1ccc(-c2nc(N3CCN(CC)CC3)c3ccccc3n2)cc1	22	2	0	1	-13	0
O=C(O)c1cccc(NC(=O)c2cn(-c3ccccc3)nc2-c2ccc([N+](=O)[O-])cc2)c1	-3	2	5	4	-2	0
CCc1ccc(CNc2ccc3c(c2)ncn3CC)cc1	91*	8	29	-1	75*	0
COc1cc(C(=O)OCC(=O)N2CCCC2=O)cc(OC)c1C	3	7	3	37*	-7	0
COc1ccc(NC(=O)c2cc3sccc3n2Cc2ccc(F)cc2)cc1OC	55	-5	17	.	65*	.
COc1ccc(C2=Nc3ccccc3NC(=O)C2N(C(=O)c2cnc(C)cn2)c2ccc(N3CCOCC3)cc2)cc1 (centres undefined)	.	.	2	1	48*	0
COc1ccc(C=C2C(=O)OC(C)(C)OC2=O)cc1OC	7	-1	3	-4	4	0
C[C@@H]1CN([C@@H](C)CO)C(=O)c2cc(NC(=O)CCC(F)(F)F)ccc2O[C@@H](C)CCCCO[C@@H]1CN(C)Cc1ccccc1	.	.	.	.	9	1
O=C(c1ccc2ccccc2c1O)N1CCCCC1	.	3	-4	0	56*	0
FC(F)(F)c1cc(-c2cccs2)nc2cc(-c3ccccc3)nn12	-4	-4	-3	-2	0	0
SMILES	MITF TRPM1 HTS	NSD2 HMT inh	Wnt bcat act	Casp6 inh	esBAF inh	Xi reactivation
O=C(Nc1ccc(C(F)(F)F)cc1)c1ccc2ncsc2c1	.	2	12	10	58*	0
COc1cccc(C(=O)N=c2sc3c(C)ccc(OC)c3n2C)c1	54	.	20	-1	48*	0
CCCNC(=O)N1CC2(C1)[C@@H](c1ccccc1)[C@H](CO)N2C(=O)C1CC1	.	.	.	1	.	0
O=C(Nc1ccccc1)Nc1cccc(Cl)c1	55	5	.	.	52*	.
N#Cc1ccccc1OCC(=O)OCC(=O)NC1CCCCC1	-6	-1	-3	0	2	0
O=C(Nc1ccc(Cl)cn1)Nc1ccccc1F	.	-1	39*	.	35	.
Cc1cc(C)n(-c2nc(-c3ccccc3)cs2)n1	46	1	.	.	.	.
CN(C)CCCNc1cc(C(C)(C)C)nc2c(-c3ccccc3)cnn12	.	0	43*	4	.	0

Assay outcomes (PubChem)
